From ChEMBL document CHEMBL2413071, “Discovery of 2-methyl-1-{1-[(5-methyl-1H-indol-2-yl)carbonyl]piperidin-4-yl}propan-2-ol: a novel, potent and selective type 5 17β-hydroxysteroid dehydrogenase inhibitor” (Bioorg Med Chem, 2013)
Active and inactive are the calls of the source. No cut-off for these calls is given here.

Key:
[1] = target: T1, Aldo-keto reductase family 1 member C3 (Homo sapiens, UniProt P42330); experiment: Inhibition of human 17beta-HSD5 expressed in HEK293 cells using androstenedione as substrate assessed as testosterone synthesis after 4 hrs; type: cell-based
T1 sequence (P42330 whole entry): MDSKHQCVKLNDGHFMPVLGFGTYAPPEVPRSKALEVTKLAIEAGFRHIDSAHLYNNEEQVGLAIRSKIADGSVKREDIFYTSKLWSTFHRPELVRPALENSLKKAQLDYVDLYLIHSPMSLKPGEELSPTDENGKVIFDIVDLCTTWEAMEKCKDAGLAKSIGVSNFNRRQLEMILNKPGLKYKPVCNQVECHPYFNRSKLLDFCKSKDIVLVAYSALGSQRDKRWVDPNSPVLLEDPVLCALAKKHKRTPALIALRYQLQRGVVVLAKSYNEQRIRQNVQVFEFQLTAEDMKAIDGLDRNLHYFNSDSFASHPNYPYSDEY
Method in brief: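 HEK293 cells stably expressing human 17β-HSD5 were seeded at 2×10^4 cells/well in D-MEM/10% FBS and incubated overnight at 37 °C, 5% CO2. Androstenedione (final 300 nmol/mL) was added with compound. After 4 h, supernatant testosterone was measured by DELFIA immunoassay.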

[2] = Plasma concentration in ICR mouse at 30 mg/kg, po after 4 hrs by HPLC analysis; type: ADME, organism-based; design: dose 30 mg/kg, route oral
Method in brief: (§1)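 ICR mice were dosed orally, and blood was collected 1 or 4 h later. Compound was extracted from plasma with acetonitrile and quantified by HPLC.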

[3] = Permeability of the compound after 2 hrs at pH 6.5 by PAMPA; type: ADME; conditions: read-out: permeability
Method in brief: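 PAMPA used a donor at pH 6.5 (universal buffer, 10% DMSO, typical final sample 50 μM, filtered) and an acceptor at pH 7.4, separated by a filter coated with 20% lecithin in dodecane. Plates were incubated at 25 °C for 2 h under saturated humidity. Both compartments were quantified by UV spectrum (270-400 nm) against standards, with a mass balance correction; Pe was then calculated.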

[4] = Plasma concentration in ICR mouse at 30 mg/kg, po after 1 hr by HPLC analysis; type: ADME, organism-based; design: dose 30 mg/kg, route oral; method in brief: as §1
[5] = Solubility of the compound at pH 6.8; type: physicochemical; conditions: buffer
Method in brief: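 A 10 mM DMSO solution (13 μL) was added to 1 mL of Japanese Pharmacopoeia second disintegration fluid (pH 6.8) and shaken at 25 °C for 20 h. Solubility was calculated from the LC peak-area ratio of sample to standard.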

[6] = target: T1, Aldo-keto reductase family 1 member C3; experiment: Inhibition of human 17beta-HSD5 expressed in human CWR22R cells using androstenedione as substrate assessed as testosterone synthesis after 4 hrs; type: cell-based
Method in brief: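 CWR22R cells were seeded at 2×10^4 cells/well in RPMI-1640/10% FBS and incubated overnight at 37 °C, 5% CO2. Compound was added with androstenedione (final 300 nmol/mL). After 4 h, supernatant testosterone was quantified by DELFIA.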

[7] = AUC (0 to 24 hrs) in Sprague-Dawley rat at 1 mg/kg, iv; type: ADME, organism-based; design: time < 24 hr, dose 1 mg/kg, route intravenous; conditions: plasma
Method in brief: (§2)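 Male Sprague-Dawley rats aged 8 weeks received a single 1 mg/kg dose. The iv vehicle was saline with 15% DMF and 20% PEG 400; the oral vehicle was water with 10% DMF and 10% propylene glycol. Blood was sampled at multiple times up to 24 h and spun at 16,000 g for 2 min at 4 °C. Plasma drug was measured by HPLC-MS/MS.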

[8] = Half life in Sprague-Dawley rat at 1 mg/kg, iv; type: ADME, organism-based; design: dose 1 mg/kg, route intravenous; conditions: in vivo; method in brief: as §2
Mus musculus [9] = experiment: Inhibition of androstenedione-induced testosterone production in tumor of human CWR22R cells xenografted in po dosed BALB/c athymic nude mouse treated 1 hr prior to androstenedione-challenge measured after 2 hrs; type: functional, organism-based
Method in brief: (§3)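 Male BALB/c athymic nude mice aged 4-6 weeks were castrated, then given subcutaneous CWR22R tumor cells (protease-digested fragments in RPMI 1640/20% FBS mixed 1:1 with Matrigel) into each flank. About 3 weeks later, size-matched mice were randomized (n = 4/group) and dosed orally. Androstenedione (1 ng/100 mm3 tumor) was injected intratumorally 1 h post-dose. Tumors were removed at 2 h, homogenized in 200 mmol/L phosphate pH 7.4, and extracted with tert-butyl methyl ether; testosterone was read by DELFIA.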

[10] = Tmax in Sprague-Dawley rat at 1 mg/kg, po; type: ADME, organism-based; design: dose 1 mg/kg, route oral; conditions: in vivo; method in brief: as §2
[11] = Volume of distribution at steady state in Sprague-Dawley rat at 1 mg/kg, iv; type: ADME, organism-based; design: dose 1 mg/kg, route intravenous; conditions: in vivo, read-out: Vdss; method in brief: as §2
Mus musculus [12] = experiment: Inhibition of androstenedione-induced testosterone production in tumor of human CWR22R cells xenografted in BALB/c athymic nude mouse at 10 mg/kg, po treated 1 hr prior to androstenedione-challenge measured after 2 hrs; type: functional, organism-based; design: dose 10 mg/kg; method in brief: as §3
[13] = AUC (0 to 24 hrs) in Sprague-Dawley rat at 1 mg/kg, po; type: ADME, organism-based; design: time < 24 hr, dose 1 mg/kg, route oral; conditions: plasma; method in brief: as §2
[14] = target: Voltage-gated inwardly rectifying potassium channel KCNH2 (Homo sapiens, UniProt Q12809); experiment: Inhibition of human ERG channel by Rb efflux assay
Sequence of Voltage-gated inwardly rectifying potassium channel KCNH2 (Q12809 whole entry): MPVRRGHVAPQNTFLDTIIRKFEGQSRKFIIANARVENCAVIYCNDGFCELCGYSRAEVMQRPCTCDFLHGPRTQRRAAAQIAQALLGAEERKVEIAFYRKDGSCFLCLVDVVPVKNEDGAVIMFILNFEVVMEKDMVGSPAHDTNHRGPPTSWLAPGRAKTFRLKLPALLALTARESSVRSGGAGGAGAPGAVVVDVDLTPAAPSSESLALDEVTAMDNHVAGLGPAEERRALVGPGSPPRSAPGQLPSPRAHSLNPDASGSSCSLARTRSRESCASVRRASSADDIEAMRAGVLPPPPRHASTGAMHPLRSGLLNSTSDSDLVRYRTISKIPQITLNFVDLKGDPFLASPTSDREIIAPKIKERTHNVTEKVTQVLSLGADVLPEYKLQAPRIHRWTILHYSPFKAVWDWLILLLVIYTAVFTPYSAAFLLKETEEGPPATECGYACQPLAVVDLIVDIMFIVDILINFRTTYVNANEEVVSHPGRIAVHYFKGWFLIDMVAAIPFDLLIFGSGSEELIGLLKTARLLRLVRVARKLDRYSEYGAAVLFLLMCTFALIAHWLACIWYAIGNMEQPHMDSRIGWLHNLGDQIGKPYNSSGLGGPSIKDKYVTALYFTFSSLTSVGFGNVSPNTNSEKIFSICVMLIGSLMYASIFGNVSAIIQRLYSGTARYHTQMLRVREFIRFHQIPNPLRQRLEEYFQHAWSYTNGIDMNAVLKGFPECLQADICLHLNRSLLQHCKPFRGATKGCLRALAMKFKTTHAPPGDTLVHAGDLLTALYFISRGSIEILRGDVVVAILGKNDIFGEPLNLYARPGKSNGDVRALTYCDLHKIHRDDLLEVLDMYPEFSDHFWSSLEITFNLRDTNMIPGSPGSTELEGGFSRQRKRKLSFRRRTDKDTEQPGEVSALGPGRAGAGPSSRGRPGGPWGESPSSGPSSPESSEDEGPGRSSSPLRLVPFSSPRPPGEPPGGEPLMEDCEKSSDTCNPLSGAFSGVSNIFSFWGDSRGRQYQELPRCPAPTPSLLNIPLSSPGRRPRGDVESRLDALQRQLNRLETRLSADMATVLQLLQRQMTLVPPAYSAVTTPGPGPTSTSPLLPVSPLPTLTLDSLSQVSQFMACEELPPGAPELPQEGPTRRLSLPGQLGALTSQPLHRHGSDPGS

Cytochrome P450 2D6 = Cytochrome P450 2D6 (Homo sapiens, UniProt P10635); experiment: Inhibition of CYP2D6 (unknown origin); type: ADME
Sequence of Cytochrome P450 2D6 (P10635 whole entry): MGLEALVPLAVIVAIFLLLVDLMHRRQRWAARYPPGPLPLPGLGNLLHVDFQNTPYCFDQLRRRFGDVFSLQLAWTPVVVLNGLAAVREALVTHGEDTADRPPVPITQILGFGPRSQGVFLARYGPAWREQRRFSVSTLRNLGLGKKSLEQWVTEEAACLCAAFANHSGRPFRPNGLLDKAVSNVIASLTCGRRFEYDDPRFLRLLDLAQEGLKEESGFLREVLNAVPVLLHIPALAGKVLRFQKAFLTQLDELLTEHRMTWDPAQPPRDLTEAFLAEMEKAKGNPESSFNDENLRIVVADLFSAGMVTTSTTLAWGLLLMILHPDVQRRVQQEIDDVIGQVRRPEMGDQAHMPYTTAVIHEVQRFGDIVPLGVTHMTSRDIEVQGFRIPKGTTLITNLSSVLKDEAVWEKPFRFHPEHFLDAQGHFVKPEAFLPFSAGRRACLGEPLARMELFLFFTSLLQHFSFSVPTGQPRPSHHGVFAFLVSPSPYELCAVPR

Cytochrome P450 1A2 = target: T2, Cytochrome P450 1A2 (Homo sapiens, UniProt P05177); experiment: Inhibition of CYP1A2 (unknown origin); type: ADME
T2 sequence (P05177 whole entry): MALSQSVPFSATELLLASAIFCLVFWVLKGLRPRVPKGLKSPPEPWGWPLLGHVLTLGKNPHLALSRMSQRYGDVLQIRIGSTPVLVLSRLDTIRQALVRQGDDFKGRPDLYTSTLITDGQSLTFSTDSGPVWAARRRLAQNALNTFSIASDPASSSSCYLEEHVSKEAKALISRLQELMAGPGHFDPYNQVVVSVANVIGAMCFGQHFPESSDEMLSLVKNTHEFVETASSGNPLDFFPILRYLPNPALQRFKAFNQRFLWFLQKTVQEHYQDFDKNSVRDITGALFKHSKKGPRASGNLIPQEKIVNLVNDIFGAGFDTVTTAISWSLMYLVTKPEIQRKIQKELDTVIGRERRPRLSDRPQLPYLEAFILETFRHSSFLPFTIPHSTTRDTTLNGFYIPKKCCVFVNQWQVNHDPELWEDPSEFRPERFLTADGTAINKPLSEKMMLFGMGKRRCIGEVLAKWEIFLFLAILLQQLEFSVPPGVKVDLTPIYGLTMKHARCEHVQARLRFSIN

[15] = target: T1, Aldo-keto reductase family 1 member C3; experiment: Inhibition of human AKR1C3-mediated 9,10-phenanthrenequinone reduction after 10 to 20 mins by spectrophotometry in presence of NADPH
Method in brief: (§4)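 Purified human AKR1C enzyme (final 10 μg/mL) was mixed with 9,10-phenanthrenequinone (4 μmol/L), NADPH (200 μmol/L) and compound in 100 mM potassium phosphate pH 6.0, at room temperature for 10-20 min. NADPH absorbance was read at 340 nm and normalized to no-enzyme (0%) and no-compound (100%) controls. IC50 was obtained by Sigmoid-Emax nonlinear regression.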

Cytochrome P450 2C19 = Cytochrome P450 2C19 (Homo sapiens, UniProt P33261); experiment: Inhibition of CYP2C19 (unknown origin); type: ADME
Sequence of Cytochrome P450 2C19 (P33261 whole entry): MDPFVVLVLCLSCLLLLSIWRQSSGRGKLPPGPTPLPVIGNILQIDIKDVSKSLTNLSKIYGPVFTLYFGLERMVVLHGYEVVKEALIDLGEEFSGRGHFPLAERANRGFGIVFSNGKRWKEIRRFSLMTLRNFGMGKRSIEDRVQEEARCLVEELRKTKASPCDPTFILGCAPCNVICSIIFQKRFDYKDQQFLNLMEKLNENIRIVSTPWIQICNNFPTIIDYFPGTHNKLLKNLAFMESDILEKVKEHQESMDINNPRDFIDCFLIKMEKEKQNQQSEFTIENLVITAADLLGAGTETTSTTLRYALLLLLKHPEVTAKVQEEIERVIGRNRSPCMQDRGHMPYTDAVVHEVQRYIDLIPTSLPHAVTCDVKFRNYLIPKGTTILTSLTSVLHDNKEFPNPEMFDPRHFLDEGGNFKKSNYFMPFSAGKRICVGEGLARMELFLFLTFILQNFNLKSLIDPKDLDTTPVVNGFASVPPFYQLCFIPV

Cytochrome P450 2C9 = Cytochrome P450 2C9 (Homo sapiens, UniProt P11712); experiment: Inhibition of CYP2C9 (unknown origin); type: ADME
Sequence of Cytochrome P450 2C9 (P11712 whole entry): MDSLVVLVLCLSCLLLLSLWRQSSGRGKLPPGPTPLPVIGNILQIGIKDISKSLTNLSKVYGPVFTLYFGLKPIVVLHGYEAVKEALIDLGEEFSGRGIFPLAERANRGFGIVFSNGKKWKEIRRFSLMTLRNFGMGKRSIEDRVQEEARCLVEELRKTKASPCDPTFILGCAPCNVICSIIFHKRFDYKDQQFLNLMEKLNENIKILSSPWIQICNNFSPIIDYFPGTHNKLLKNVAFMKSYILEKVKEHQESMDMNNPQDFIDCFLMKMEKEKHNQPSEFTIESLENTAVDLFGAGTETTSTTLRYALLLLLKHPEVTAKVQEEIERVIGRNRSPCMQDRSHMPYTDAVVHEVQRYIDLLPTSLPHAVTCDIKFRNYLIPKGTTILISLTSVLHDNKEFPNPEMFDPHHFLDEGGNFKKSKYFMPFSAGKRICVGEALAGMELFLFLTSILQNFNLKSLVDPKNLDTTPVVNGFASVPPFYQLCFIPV

[16] = target: T3, Aldo-keto reductase family 1 member C2 (Homo sapiens, UniProt P52895); experiment: Inhibition of human AKR1C2-mediated 9,10-phenanthrenequinone reduction after 10 to 20 mins by spectrophotometry in presence of NADPH; method in brief: as §4
T3 sequence (P52895 whole entry): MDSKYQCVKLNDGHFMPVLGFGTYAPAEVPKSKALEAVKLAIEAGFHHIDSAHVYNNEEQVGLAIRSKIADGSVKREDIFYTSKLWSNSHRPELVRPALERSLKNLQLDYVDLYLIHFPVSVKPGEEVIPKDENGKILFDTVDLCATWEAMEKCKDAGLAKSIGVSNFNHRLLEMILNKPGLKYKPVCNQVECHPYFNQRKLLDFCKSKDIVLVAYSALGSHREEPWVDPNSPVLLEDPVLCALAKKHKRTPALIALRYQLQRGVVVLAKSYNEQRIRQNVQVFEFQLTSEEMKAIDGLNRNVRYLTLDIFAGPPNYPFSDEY

[17] = Cmax in Sprague-Dawley rat at 1 mg/kg, po; type: ADME, organism-based; design: dose 1 mg/kg, route oral; conditions: in vivo; method in brief: as §2
[18] = Total clearance in Sprague-Dawley rat at 1 mg/kg, iv; type: ADME, organism-based; design: dose 1 mg/kg, route intravenous; conditions: in vivo; method in brief: as §2
[19] = Oral bioavailability in Sprague-Dawley rat at 1 mg/kg; type: ADME, organism-based; conditions: in vivo; method in brief: as §2
Cytochrome P450 3A4 = Cytochrome P450 3A4 (Homo sapiens, UniProt P08684); experiment: Inhibition of CYP3A4 (unknown origin) using nifedipine as substrate; type: ADME
Sequence of Cytochrome P450 3A4 (P08684 whole entry): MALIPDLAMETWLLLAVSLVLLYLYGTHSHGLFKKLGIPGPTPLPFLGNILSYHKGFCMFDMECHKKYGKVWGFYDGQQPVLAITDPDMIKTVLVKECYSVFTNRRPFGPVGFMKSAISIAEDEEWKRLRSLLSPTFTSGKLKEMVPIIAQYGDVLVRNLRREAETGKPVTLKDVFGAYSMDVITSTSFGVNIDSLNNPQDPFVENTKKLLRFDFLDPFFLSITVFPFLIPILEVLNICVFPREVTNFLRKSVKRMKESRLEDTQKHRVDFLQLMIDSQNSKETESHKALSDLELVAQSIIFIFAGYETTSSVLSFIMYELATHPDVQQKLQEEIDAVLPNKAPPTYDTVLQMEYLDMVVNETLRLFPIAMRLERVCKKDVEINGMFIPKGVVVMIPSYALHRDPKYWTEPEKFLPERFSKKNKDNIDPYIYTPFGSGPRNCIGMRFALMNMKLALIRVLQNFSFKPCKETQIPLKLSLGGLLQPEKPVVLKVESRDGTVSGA

## O=C(c1cc2ccccc2[nH]1)N1CCCC(CCO)C1 (centres undefined)
[1]
  IC50: 2.1 µM

## Cc1ccc2[nH]c(C(=O)N3CCC(CCCO)CC3)cc2c1
[1]
  IC50: 0.16 µM

## CC(=O)CC1CCN(C(=O)c2cc3ccccc3[nH]2)CC1
[1]
  IC50: 0.013 µM

## CC(O)CC1CCN(C(=O)c2cc3ccccc3[nH]2)CC1 (centres undefined)
[1]
  IC50: 0.012 µM

## O=C(NCCCCCO)c1cc2ccccc2[nH]1
[1]
  IC50: 1.2 µM

## Cc1ccc2[nH]c(C(=O)N3CCC(CC(=O)O)CC3)cc2c1
[1]
  IC50: > 10 µM

## O=C(c1cc2ccccc2[nH]1)N1CCC(CCO)C1 (centres undefined)
[1]
  IC50: 1.1 µM

## O=C(c1cc2ccccc2[nH]1)N1CC(CCO)C1
[1]
  IC50: 0.14 µM

## Cc1ccc2[nH]c(C(=O)N3CC=CCC3)cc2c1
[1]
  IC50: 2.8 µM

## CC(C)(O)CC1CCN(C(=O)c2cc3ccccc3[nH]2)CC1
[2]
  concentration at 4 h: < 100 nM
[3]
  Papp at 2 h: 26 ×10⁻⁶ cm/s
[4]
  concentration at 1 h: 2610 nM
[5]
  solubility: > 100 µM
[1]
  IC50: 0.0021 µM

## Cc1ccc2[nH]c(C(=O)N3CCC(CCO)CC3)cc2c1
[2]
  concentration at 4 h: < 100 nM
[3]
  Papp at 2 h: > 30 ×10⁻⁶ cm/s
[4]
  concentration at 1 h: < 100 nM
[5]
  solubility: > 100 µM
[6]
  IC50: 0.058 µM
[1]
  IC50: 0.037 µM

## O=C(c1cc2ccccc2[nH]1)N1CCCCC1CCO (centres undefined)
[1]
  IC50: 0.23 µM

## O=C(c1cc2ccccc2[nH]1)N1CCC(CCO)CC1
[1]
  IC50: 0.0045 µM

## COCCC1CCN(C(=O)c2cc3ccccc3[nH]2)CC1
[1]
  IC50: 0.033 µM

## Cc1ccc2[nH]c(C(=O)N3CCN(CCO)CC3)cc2c1
[1]
  IC50: 0.77 µM

## Cc1ccc2[nH]c(C(=O)N3CCC(CO)CC3)cc2c1
[1]
  IC50: 0.79 µM

## Cc1ccc2[nH]c(C(=O)N3CCC(CC(C)(C)O)CC3)cc2c1
[7]
  AUC(0-t) at 24 h: 395 ng·h/mL
[8]
  half-life: 27.6 min
Mus musculus [9]
  inhibition: Dose-dependent effect
[2]
  concentration at 4 h: 3100 nM
[10]
  Tmax: 30 min
[3]
  Papp at 2 h: > 30 ×10⁻⁶ cm/s
[11]
  Vd: 1.7 L/kg
Mus musculus [12]
  inhibition: Active
[13]
  AUC(0-t) at 24 h: 255 ng·h/mL
[14]
  IC50: > 100 µM
Cytochrome P450 2D6
  IC50: > 25 µM
[4]
  concentration at 1 h: 10900 nM
[5]
  solubility: > 100 µM
Cytochrome P450 1A2
  IC50: > 25 µM
[6]
  IC50: 0.0019 µM
[15]
  IC50: 0.024 µM
Cytochrome P450 2C19
  IC50: > 25 µM
Cytochrome P450 2C9
  IC50: > 25 µM
[16]
  IC50: > 20 µM
[1]
  IC50: 0.00034 µM
[17]
  Cmax: 180 ng/mL
[18]
  clearance: 42 mL/min/kg
[19]
  bioavailability: 65%
Cytochrome P450 3A4
  IC50: > 100 µM
